Assay results as given in ChEMBL document CHEMBL1123881, “Synthesis and antiarrhythmic activity of new 3-[2-(omega-aminoalkoxy)phenoxy]-4-phenyl-3-buten-2-ones and related compounds” (J Med Chem, 1987).
Values after ≈ are worked out from the molar mass of the structure shown.

Assays:
[1] = system: Rattus norvegicus; experiment: Antiarrhythmic activity ( protection against CaCl2 induced ventricular fibrillation ) in anesthetized rat administered intravenously; format: functional; conditions: Heart, iv
Summary of the method: (§1)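 Sprague-Dawley albino rats, 180-200 g, conscious or urethane-anesthetized (2.8 g/kg sc). Compound given via caudal or portal vein 2 min, or orally 60 min, before rapid iv 8% CaCl2 at 1 mL/kg. Lead II ECG monitored for fibrillation within 10 min. Five to ten rats per dose.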

[2] = The compound was tested for acute toxicity when given intraperitoneally in mouse.; format: organism-based; conditions: in vivo, ip
Summary of the method: (§2)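 Albino CF1 mice of both sexes, 18-20 g, dosed intraperitoneally; survivors observed for 1 week; ten mice per dose. LD50 derived by probit method, confidence limits at p = 0.05.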

[3] = organism: Oryctolagus cuniculus; experiment: Tested in vitro for antiarrhythmic activity in isolated rabbit atria; format: functional; conditions: Heart
Summary of the method: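 Atria from New Zealand rabbits in oxygenated Ringer-Locke at 29 °C, paced with 10-ms, 10-V rectangular pulses at rising frequency to find the maximum driven frequency. This was remeasured before and 10, 15 and 20 min after drug addition. Dose-response curves on the same tissue, repeated 3-5 times. EC values by probit.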

[4] = The compound was tested for acute toxicity when given intravenously in rat; format: organism-based; conditions: in vivo, iv
Summary of the method: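 Sprague-Dawley rats of both sexes, 120-140 g, dosed intravenously; survivors observed for 1 week. LD50 derived by probit method, confidence limits at p = 0.05.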

[5] = The compound was tested for acute toxicity when given intraperitoneally in mouse; format: organism-based; conditions: in vivo, ip; summary of the method: as §2
[6] = system: Mus musculus; experiment: Antiarrhythmic activity (protection against aconitine induced ventricular tachycardia) in anesthetized mouse administered through iv.; format: functional; conditions: Heart
Summary of the method: (§3)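 Albino CF1 mice of both sexes, 20-22 g, pentobarbital-anesthetized (60 mg/kg ip), lead II ECG. Dosing iv (caudal vein) 2 min or orally 60 min before aconitine infusion, 8 µg/mL at 0.32 mL/min for 3 min. ECG read every 10 s. Endpoint is time to initial arrhythmia and to ventricular tachycardia. Ten mice per dose; probit analysis.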

[7] = system: Rattus norvegicus; experiment: The compound was tested for blood electrolyte K+ in rat serum when induced through femoral vein (iv) at a dose of 5 mg/kg; format: functional
Summary of the method: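 Sprague-Dawley rats of both sexes, 140-150 g. Serum K+ measured by flame photometry 1 h after iv dosing. Five rats per dose.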

[8] = system: Mus musculus; experiment: Antiarrhythmic activity ( protection against aconitine induced ventricular tachycardia) in anesthetized mouse administered perorally; format: functional; conditions: Heart, po; summary of the method: as §3
[9] = system: Rattus norvegicus; experiment: The compound was tested for activity on heart rate in anesthetized rat when induced through portal vein (ipv) at a dose of 2 mg/kg; format: functional
Summary of the method: (§4)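 Heart rate in anesthetized rats, given iv (femoral vein) or into the portal vein. Rate recorded a few seconds before drug administration.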

[10] = system: Mus musculus; experiment: Antiarrhythmic activity (protection against aconitine induced initial arrhythmia) in anesthetized mouse administered through iv.; format: functional; conditions: Heart; summary of the method: as §3
[11] = system: Rattus norvegicus; experiment: Antiarrhythmic activity ( protection against CaCl2 induced ventricular fibrillation ) in conscious rat administered intravenously; format: functional; conditions: Heart, iv; summary of the method: as §1
[12] = system: Canis familiaris; experiment: Antiarrhythmic activity ( protection against epinephrine induced ventricular fibrillation ) in post infarcted conscious dog administered iv.; format: functional; conditions: Canis lupus familiaris, Heart
[13] = organism: Mus musculus; experiment: The compound was tested for effective concentration (intradermal injection) that caused local anesthesia in 50% of mice by tail-clip method; format: functional, organism-based
[14] = system: Mus musculus; experiment: Antiarrhythmic activity ( protection against aconitine induced initial arrhythmia ) in anesthetized mouse administered perorally; format: functional; conditions: Heart, po; summary of the method: as §3
[15] = system: Rattus norvegicus; experiment: Antiarrhythmic activity (protection against CaCl2 induced ventricular fibrillation) in anesthetized rat administered through portal vein (ipv); format: functional; conditions: Heart; summary of the method: as §1
[16] = system: Canis familiaris; experiment: The compound was tested for antiarrhythmic activity in infarcted conscious dog through iv; format: functional; conditions: Canis lupus familiaris, Heart
Summary of the method: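 Beagle dogs of both sexes, 10-14 kg, coronary ligature under pentobarbital (30 mg/kg iv) with artificial ventilation. Next day, dogs without spontaneous arrhythmia get epinephrine 2-10 µg/kg iv (ear vein). Compound then given iv. ECG at 5-180 min, with epinephrine re-challenge at each time. Maximal ectopic beats/min counted before and after each dose, in 2-4 dogs.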

[17] = system: Rattus norvegicus; experiment: Antiarrhythmic activity ( protection against CaCl2 induced ventricular fibrillation ) in conscious rat administered orally (po); format: functional; conditions: Heart; summary of the method: as §1
[18] = system: Rattus norvegicus; experiment: The compound was tested for activity on heart rate in anesthetized rat when induced through femoral vein (iv) at a dose of 1 mg/kg; format: functional; summary of the method: as §4

Row | Compound | ED50 [1] [mg/kg] | LD50 [2] [mg/kg] | EC30 [3] [µg/mL] | LD50 [4] [mg/kg] | also measured
1 | CC(=O)/C(=C\c1ccccc1)Oc1cc(Cl)ccc1OCCN(C(C)C)C(C)C | 0.62 | 165 | 2 (≈ 4.81 µM) |  | 
2 | CC(=O)/C(=C\c1ccccc1)Oc1ccc(OCC(C)N(C)C)cc1 (stereo unspecified) | 3 | 100 | 3.5 (≈ 10.3 µM) |  | 
3 | CCN(CC)CCOc1ccc(O/C(=C/c2ccccc2)C(C)=O)cc1 | 2 | 163 | 3 (≈ 8.49 µM) |  | 
4 | CC(=O)/C(=C\c1ccccc1)Oc1ccc(OCC(O)CNC(C)(C)C)cc1 (stereo unspecified) | 3.5 |  | 2.8 (≈ 7.3 µM) |  | 
5 | CC(=O)/C(=C\c1ccccc1)Oc1ccccc1OCCCNC(C)(C)C |  | 63 | 2.3 (≈ 6.26 µM) | 12.5 | 
6 | CCN(CC)CCOc1ccc(Cl)cc1O/C(=C/c1ccccc1)C(C)=O | 0.6 | 170 | 2 (≈ 5.16 µM) |  | 
7 | CC(=O)/C(=C\c1ccccc1)Oc1ccccc1OCC(O)CN1CCN(C)CC1 (stereo unspecified) | 7.5 | 175 | 10 (≈ 24.4 µM) |  | 
8 | CCN(CC)CCOc1ccccc1O/C(=C/c1ccccc1)C(=O)c1ccccc1 |  |  | 2.8 (≈ 6.74 µM) |  | LD50 [5]: 125 mg/kg
9 | CCN(CC)CCOc1ccccc1O/C(=C/c1ccccc1)C(C)O (stereo unspecified) | 1.5 | 110 | 1.9 (≈ 5.34 µM) |  | 
10 | CC(=O)/C(=C\c1ccccc1)Oc1ccccc1OCCCN1CCCCC1 | 0.2 | 62 | 1.6 (≈ 4.22 µM) | 6.5 | 
11 | CC(=O)/C(=C\c1ccccc1)Oc1ccccc1OCCN1CCOCC1 | 5 | 180 | 6 (≈ 16.3 µM) | 30 | 
12 | CC(=O)/C(=C\c1ccccc1)Oc1ccccc1OCCCN1CCN(C)CC1 |  | 125 | 1.3 (≈ 3.3 µM) | 23.9 | 
13 | CCN(CC)CCOc1ccccc1O/C(=C/c1ccccc1)C(C)=O [ZOCAINONE] | 0.46 | 72 | 0.7 (≈ 1.98 µM) | 8.9 | ED50 [6]: 11 mg/kg; Activity [7]: 12%; ED50 [8]: 149 mg/kg; Activity [9]: -1%; ED50 [10]: 7.5 mg/kg; ED50 [11]: 0.88 mg/kg; ED50 [12]: 2 mg/kg; EC50 [13]: 0.01 µg/mL (≈ 0.0283 µM); ED50 [14]: 132 mg/kg; ED50 [15]: 2.3 mg/kg; ED50 [16]: 2 mg/kg; ED50 [17]: 13.6 mg/kg; Activity [18]: -15%
14 | CC(=O)/C(=C\c1ccccc1)Oc1ccccc1OCC(O)CNC(C)(C)C (stereo unspecified) |  | 80 | 0.51 (≈ 1.33 µM) | 17 | 
